One block for each compound: values may come before it. The source made the active and inactive calls.
How the values were obtained:
[1] = Octanol-water partition coefficient, log P of the compound at pH 7.4; assay type: physicochemical
In short: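 [11C]MeDAS (about 500,000 cpm, >98% radiochemical purity) was partitioned between n-octanol and phosphate buffer (pH 7.40) by vortexing 3 min at room temperature, then centrifuged at 3500 rpm for 5 min. The octanol layer was re-partitioned until values were consistent. logP = log of cpm/g octanol over cpm/g buffer, in triplicate.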

Heart [2] = experiment: Biodistribution in Swiss-Webster mouse heart at 3.7 MBq, iv after 5 mins; assay type: ADME, organism-based; conditions: in vivo
In short: (§1)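 About 3.7 MBq (100 μCi) of [11C]MeDAS was given by tail vein to Swiss-Webster mice, which were euthanized by cardiac excision at 5, 30 and 60 min. Heart, liver, spleen, lung, kidney, stomach and intestine were removed and counted in an automatic gamma well-counter. Results are %ID/organ, n = 3, mean ± SD.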

Liver [3] = experiment: Biodistribution in Swiss-Webster mouse liver at 3.7 MBq, iv after 5 mins; assay type: ADME, organism-based; conditions: in vivo; in short: as §1
Spleen [4] = experiment: Biodistribution in Swiss-Webster mouse spleen at 3.7 MBq, iv after 5 mins; assay type: ADME, organism-based; conditions: in vivo; in short: as §1
Lung [5] = experiment: Biodistribution in Swiss-Webster mouse lung at 3.7 MBq, iv after 5 mins; assay type: ADME, organism-based; conditions: in vivo; in short: as §1
Kidney [6] = experiment: Biodistribution in Swiss-Webster mouse kidney at 3.7 MBq, iv after 5 mins; assay type: ADME, organism-based; conditions: in vivo; in short: as §1
Stomach [7] = experiment: Biodistribution in Swiss-Webster mouse stomach at 3.7 MBq, iv after 5 mins; assay type: ADME, organism-based; conditions: in vivo; in short: as §1
Intestine [8] = experiment: Biodistribution in Swiss-Webster mouse intestine at 3.7 MBq, iv after 5 mins; assay type: ADME, organism-based; conditions: in vivo; in short: as §1
Brain [9] = experiment: Biodistribution in Swiss-Webster mouse brain at 3.7 MBq, iv after 5 mins; assay type: ADME, organism-based; conditions: in vivo
In short: (§2)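 [11C]MeDAS, up to 3.7 MBq (100 μCi), was injected into the tail vein of Swiss-Webster mice (20-25 g). Brains were removed at 5, 30 and 60 min, weighed and gamma-counted. Decay-corrected uptake is given as %ID/organ, n = 3, mean ± SD.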

Heart [10] = experiment: Biodistribution in Swiss-Webster mouse heart at 3.7 MBq, iv after 30 mins; assay type: ADME, organism-based; conditions: in vivo, 0.5 h; in short: as §1
Liver [11] = experiment: Biodistribution in Swiss-Webster mouse liver at 3.7 MBq, iv after 30 mins; assay type: ADME, organism-based; conditions: in vivo, 0.5 h; in short: as §1
Spleen [12] = experiment: Biodistribution in Swiss-Webster mouse spleen at 3.7 MBq, iv after 30 mins; assay type: ADME, organism-based; conditions: in vivo, 0.5 h; in short: as §1
Lung [13] = experiment: Biodistribution in Swiss-Webster mouse lung at 3.7 MBq, iv after 30 mins; assay type: ADME, organism-based; conditions: in vivo, 0.5 h; in short: as §1
Kidney [14] = experiment: Biodistribution in Swiss-Webster mouse kidney at 3.7 MBq, iv after 30 mins; assay type: ADME, organism-based; conditions: in vivo, 0.5 h; in short: as §1
Stomach [15] = experiment: Biodistribution in Swiss-Webster mouse stomach at 3.7 MBq, iv after 30 mins; assay type: ADME, organism-based; conditions: in vivo, 0.5 h; in short: as §1
Intestine [16] = experiment: Biodistribution in Swiss-Webster mouse intestine at 3.7 MBq, iv after 30 mins; assay type: ADME, organism-based; conditions: in vivo, 0.5 h; in short: as §1
Brain [17] = experiment: Biodistribution in Swiss-Webster mouse brain at 3.7 MBq, iv after 30 mins; assay type: ADME, organism-based; conditions: in vivo, 0.5 h; in short: as §2
Heart [18] = experiment: Biodistribution in Swiss-Webster mouse heart at 3.7 MBq, iv after 60 mins; assay type: ADME, organism-based; conditions: in vivo, 1 h; in short: as §1
Liver [19] = experiment: Biodistribution in Swiss-Webster mouse liver at 3.7 MBq, iv after 60 mins; assay type: ADME, organism-based; conditions: in vivo, 1 h; in short: as §1
Spleen [20] = experiment: Biodistribution in Swiss-Webster mouse spleen at 3.7 MBq, iv after 60 mins; assay type: ADME, organism-based; conditions: in vivo, 1 h; in short: as §1
Lung [21] = experiment: Biodistribution in Swiss-Webster mouse lung at 3.7 MBq, iv after 60 mins; assay type: ADME, organism-based; conditions: in vivo, 1 h; in short: as §1
Kidney [22] = experiment: Biodistribution in Swiss-Webster mouse kidney at 3.7 MBq, iv after 60 mins; assay type: ADME, organism-based; conditions: in vivo, 1 h; in short: as §1
Stomach [23] = experiment: Biodistribution in Swiss-Webster mouse stomach at 3.7 MBq, iv after 60 mins; assay type: ADME, organism-based; conditions: in vivo, 1 h; in short: as §1
Intestine [24] = experiment: Biodistribution in Swiss-Webster mouse intestine at 3.7 MBq, iv after 60 mins; assay type: ADME, organism-based; conditions: in vivo, 1 h; in short: as §1
Brain [25] = experiment: Biodistribution in Swiss-Webster mouse brain at 3.7 MBq, iv after 60 mins; assay type: ADME, organism-based; conditions: in vivo, 1 h; in short: as §2
Brain [26] = experiment: Drug uptake in Swiss-Webster mouse brain at 111 MBq, iv after 20 mins by autoradiography; assay type: ADME, organism-based; conditions: in vivo
[27] = Drug uptake in Swiss-Webster mouse corpus callosum at 111 MBq, iv after 20 mins by magnetic resonance imaging analysis; assay type: ADME, organism-based; conditions: in vivo
[28] = Drug uptake in Swiss-Webster mouse corpus callosum at 111 MBq, iv after 20 mins by magnetic resonance imaging analysis in presence of BDB; assay type: ADME, organism-based; conditions: in vivo
[29] = Drug uptake in Swiss-Webster mouse corpus callosum at 111 MBq, iv; conditions: in vivo
Brain [30] = experiment: Drug uptake in Plp-Akt-DD transgenic mouse brain at 7.4 MBq, iv after 90 mins by microPET imaging analysis; conditions: in vivo, 1.5 h
[31] = Drug uptake in Plp-Akt-DD transgenic mouse corpus callosum 7.4 MBq, iv after 90 mins by microPET imaging analysis; conditions: in vivo, 1.5 h
Mus musculus [32] = species: Mus musculus; experiment: Binding affinity to myelin sheath in Plp-Akt-DD transgenic mouse corpus callosum at 10 uM after 20 mins; assay type: tissue-based; conditions: tested as the 11C-labelled form
Mus musculus [33] = species: Mus musculus; experiment: Binding affinity to myelin sheath in Plp-Akt-DD transgenic mouse corpus callosum by fluorescence assay; assay type: tissue-based
In short: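 Perfusion-fixed (4% PFA) brains from Plp-Akt-DD mice and wild-type SWR/J littermates (5 months old) were cut into 10 μm coronal cryosections and stained in vitro with 10 μM MeDAS. Fluorescence was imaged in the corpus callosum from the midline to below the apex of the cingulum, 8 images per mouse, 20× objective. Images were thresholded against Black-Gold reactivity and intensity was expressed relative to WT set at 100. n = 4, unpaired Student's t-test.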

Mus musculus [34] = experiment: In vivo binding affinity to myelin sheath in Plp-Akt-DD transgenic mouse corpus callosum at 25 mg/kg, iv after 30 mins by fluorescent microscopic analysis; assay type: functional, organism-based; design: dose 25 mg/kg; conditions: tested as the 11C-labelled form
In short: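 Anesthetized Plp-Akt-DD mice and control littermates received MeDAS, 25 mg/kg (about 0.5 mg), by tail vein. After 30 min they were perfused with saline and then 4% PFA. Brains were postfixed overnight, cryoprotected in 30% sucrose and cut into 10 μm cryosections. Sections were imaged directly by fluorescence microscopy, with Black-Gold staining done for comparison.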

logD [1]: 2.25 | Drug uptake (Heart [2]): 0.4 %ID | Drug uptake (Liver [3]): 15.86 %ID | Drug uptake (Spleen [4]): 0.28 %ID | Drug uptake (Lung [5]): 0.85 %ID | Drug uptake (Kidney [6]): 2.69 %ID | Drug uptake (Stomach [7]): 1 %ID | Drug uptake (Intestine [8]): 0.42 %ID | Drug uptake (Brain [9]): 2.56 %ID | Drug uptake (Heart [10]): 0.33 %ID | Drug uptake (Liver [11]): 10.83 %ID | Drug uptake (Spleen [12]): 0.39 %ID | Drug uptake (Lung [13]): 0.76 %ID | Drug uptake (Kidney [14]): 2 %ID | Drug uptake (Stomach [15]): 0.67 %ID | Drug uptake (Intestine [16]): 0.65 %ID | Drug uptake (Brain [17]): 1.05 %ID | Drug uptake (Heart [18]): 0.75 %ID | Drug uptake (Liver [19]): 7.75 %ID | Drug uptake (Spleen [20]): 0.9 %ID | Drug uptake (Lung [21]): 1.2 %ID | Drug uptake (Kidney [22]): 1.78 %ID | Drug uptake (Stomach [23]): 1.21 %ID | Drug uptake (Intestine [24]): 1.74 %ID | Drug uptake (Brain [25]): 1.37 %ID | Drug uptake (Brain [26]): Active | Drug uptake [27]: Active | Drug uptake [28]: Not Active | Drug uptake [29]: Active | Drug uptake (Brain [30]): Active | Drug uptake [31]: Active
Compound: [11CH3]Nc1ccc(/C=C/c2ccc(N)cc2)cc1

Drug uptake (Mus musculus [32]): Active | Drug uptake (Mus musculus [33]): Active
Compound: CNc1ccc(/C=C/c2ccc(N)cc2)cc1
Drug uptake (Mus musculus [34]): Active
